According to ChEMBL document CHEMBL4316599, “Synthesis, in vitro and in vivo biological evaluation of substituted 3-(5-imidazo[2,1-b]thiazolylmethylene)-2-indolinones as new potent anticancer agents” (Eur J Med Chem, 2019):
Calls of active or inactive are those of the source. No cut-off for these calls is given here.

What was measured:
[1] = Cytotoxicity against human PBL after 72 hrs by MTT assay; assay type: cell-based; settings: peripheral blood lymphocytes (PBL)
Method in brief: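 Lymphocytes from healthy donors were isolated on a Lymphoprep gradient and held overnight in RPMI-1640 with 10% FBS. Non-adherent cells were set at 5×10^5 cells/mL, either resting or stimulated with 2.5 μg/mL PHA. Cells were exposed to a range of compound concentrations for 72 h and viability read by MTT. GI50 is the mean ± SEM of three separate experiments.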

[2] = test system: NSCLC; experiment: Cytotoxicity against human NSCLC cells after 48 hrs by SRB assay; assay type: functional
Method in brief: (§1)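 NCI-60 screen: single-dose pass at 10^-5 M, then a five-concentration assay from 10^-9 to 10^-4 M (highest 100 μM). Exposure was 48 h under standard NCI protocols. GI50, TGI and LC50 were derived per cell line and averaged by subpanel. Repeated tests are the mean of two experiments.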

[3] = test system: CNS carcinoma cell; experiment: Cytotoxicity against human CNS cancer cells after 48 hrs by SRB assay; assay type: functional; method in brief: as §1
[4] = test system: K562; experiment: Cell cycle arrest in human K562 cells assessed as mitotic index at 5 times IC50 by Giemsa staining-based assay (reference value: 3%); assay type: functional
[5] = test system: Ovarian carcinoma cell; experiment: Cytotoxicity against human ovarian cancer cells after 48 hrs by SRB assay; assay type: functional; method in brief: as §1
[6] = test system: HeLa; experiment: Induction of apoptosis in human HeLa cells assessed as increase in caspase-3 activity at 50 to 250 nM after 24 hrs by Western blot analysis; assay type: functional, cell-based
Method in brief: (§2)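 HeLa cells treated 24 h, washed in ice-cold PBS and lysed on ice 30 min. Lysates were spun at 15000 x g, 4 °C. 10 µg protein run on SDS-PAGE and blotted to PVDF. Blots were blocked in 5% BSA overnight at 4 °C and probed 2 h at room temperature. Detection by HRP-secondary and ECL, with bands normalized to β-actin as fold of untreated. Three independent experiments, one-way ANOVA/Dunnett.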

[7] = test system: A549; experiment: Induction of apoptosis in human A549 cells at 25 nM after 24 to 48 hrs by Annexin V-FITC/propidium iodide staining-based flow cytometric analysis; assay type: functional, cell-based
Method in brief: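 A549 cells treated 24 or 48 h at 12.5–100 nM, then double-stained with annexin-V-FITC and PI. Phosphatidylserine exposure was read by flow cytometry. Mean ± SEM of three independent experiments.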

[8] = test system: B16-BL6; experiment: Antitumor activity mouse B16-BL6 cells implanted in C57BL/6 mouse assessed tumor growth inhibition at 7.5 mg/kg, ip dosed every other day for 18 days relative to control; assay type: functional; settings: 432 h, read-out: TGI
Method in brief: (§3)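 Syngeneic allograft: C57BL/6 mice, six weeks old, given 2.5×10^5 BL6-B16 or E0771 cells subcutaneously in the dorsolateral flank in PBS. Dosing began at about 100 mm³. Test compound or reference was given intraperitoneally every other day in 50 μL DMSO, with DMSO vehicle controls. Tumor volume was compared with the vehicle group, 5 animals per group, mean ± SEM, by 2-way ANOVA with Bonferroni correction.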

[9] = test system: E0771; experiment: Growth inhibition of mouse E0771 cells after 72 hrs by MTT assay; assay type: functional; settings: E0771, 72 h
Method in brief: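 Murine BL6-B16 melanoma and EO771 breast tumor cells were exposed to compound for 72 h. GI50 is reported ± error.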

[10] = test system: HeLa; experiment: Cell cycle arrest in human HeLa cells assessed as reduction in accumulation of cells at G1 phase up to 1000 nM after 24 hrs by propidium iodide staining-based flow cytometric analysis; assay type: functional
Method in brief: (§4)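 Cells exposed to a range of concentrations for 24 h (HeLa at 5×10^5 cells), then fixed in ice-cold 70% ethanol. Lysis buffer with RNase A and 0.1% Triton X-100 was applied before PI staining. DNA content was read by flow cytometry and G1/S/G2/M fractions taken from DNA histograms. Mean ± SEM of two independent experiments.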

[11] = test system: HeLa; experiment: Cell cycle arrest in human HeLa cells assessed as reduction in accumulation of cells at S phase up to 1000 nM after 24 hrs by propidium iodide staining-based flow cytometric analysis; assay type: functional; method in brief: as §4
[12] = test system: K562; experiment: Cell cycle arrest in human K562 cells assessed as mitotic index at 10 times IC50 by Giemsa staining-based assay (reference value: 3%); assay type: functional
[13] = test system: HeLa; experiment: Cell cycle arrest in human HeLa cells assessed as increase in cyclin B1 expression at 50 nM after 24 hrs by Western blot analysis; assay type: functional, cell-based; method in brief: as §2
[14] = test system: HeLa; experiment: Induction of apoptosis in human HeLa cells assessed as increase in caspase-9 activity at 50 to 250 nM after 24 hrs by Western blot analysis; assay type: functional, cell-based; method in brief: as §2
[15] = Cytotoxicity against human COLON cells after 48 hrs by SRB assay; assay type: functional; method in brief: as §1
[16] = test system: Melanoma cell line; experiment: Cytotoxicity against human melanoma cells after 48 hrs by SRB assay; assay type: functional; method in brief: as §1
[17] = test system: HeLa; experiment: Induction of apoptosis in human HeLa cells assessed as increase in cleaved PARP levels at 50 nM after 24 hrs by Western blot analysis; assay type: functional, cell-based; method in brief: as §2
[18] = test system: HeLa; experiment: Induction of apoptosis in human HeLa cells assessed as decrease in Mcl-1 levels at 50 to 250 nM after 24 hrs by Western blot analysis; assay type: functional, cell-based; method in brief: as §2
[19] = test system: Breast carcinoma cell; experiment: Cytotoxicity against human breast cancer cells after 48 hrs by SRB assay; assay type: functional; method in brief: as §1
[20] = biological target: Tubulin (Bos taurus, UniProt Q6B856+Q862L2+Q862F3); experiment: Inhibition of bovine brain tubulin polymerization after 20 mins by spectrophotometric analysis
Method in brief: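 Bovine brain tubulin (10 μM) in glutamate buffer preincubated with varying compound levels at 30 °C, then chilled to 0 °C. GTP added to 0.4 mM final, then warmed to 30 °C. Assembly followed by turbidity at 350 nm. IC50 is the concentration halving the extent of assembly after 20 min.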

[21] = test system: HT-29; experiment: Cell cycle arrest in human HT-29 cells assessed as reduction in accumulation of cells at G1 phase up to 1000 nM after 24 hrs by propidium iodide staining-based flow cytometric analysis; assay type: functional; method in brief: as §4
[22] = test system: B16-BL6; experiment: Antitumor activity mouse B16-BL6 cells implanted in C57BL/6 mouse assessed tumor growth inhibition at 15 mg/kg, ip dosed every other day for 18 days relative to control; assay type: functional; settings: 432 h, read-out: TGI; method in brief: as §3
[23] = test system: HeLa; experiment: Induction of apoptosis in human HeLa cells at 250 nM after 24 to 48 hrs by Annexin V-FITC/propidium iodide staining-based flow cytometric analysis; assay type: functional, cell-based
Method in brief: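 HeLa cells exposed 24 or 48 h to 250, 500 or 1000 nM; annexin-V-FITC plus PI double staining for surface phosphatidylserine and DNA, measured by flow cytometry. Mean ± SEM of three independent experiments.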

[24] = test system: E0771; experiment: Antitumor activity mouse E0771 cells implanted in C57BL/6 mouse assessed tumor growth inhibition at 15 mg/kg, ip dosed every other day for 20 days relative to control; assay type: functional; settings: 480 h, read-out: TGI; method in brief: as §3
[25] = test system: A549; experiment: Cell cycle arrest in human A549 cells assessed as accumulation of cells at G2/M phase after 24 hrs by propidium iodide staining-based flow cytometric analysis; assay type: functional; method in brief: as §4
[26] = read-out: LC50 (the source's name)

## O=C1Nc2c(ccc3ccccc23)C1=Cc1c(-c2ccncc2)nc2sccn12
[1]
  GI50 at 72 h: 4.5 µM
[2]
  GI50: 11.1 µM
  LC50: 97.9 µM
  TGI: 79.9 µM
[3]
  GI50: 0.04 µM
  TGI: 79.8 µM
[3]; [26]
  CC50: 94.3 µM
[4]
  Activity: 35%
[5]
  GI50: 0.05 µM
  LC50 (50% lethal concentration): 80 µM
  TGI: 73.8 µM
[6]
  Activity: Active
[7]
  Activity: Active
[8]
  inhibition in vivo at 7.5 mg/kg: 18%
[9]
  GI50: 0.015 µM
[10]
  Activity: Active
[11]
  Activity: Active
[12]
  Activity: 58%
[13]
  Activity: Active
[14]
  Activity: Active
[15]
  GI50: 0.03 µM
  TGI: 39.9 µM
[15]; [26]
  CC50: 77 µM
[16]
  GI50: 7.16 µM
  TGI: 72.9 µM
[16]; [26]
  CC50: 95.3 µM
[17]
  Activity: Active
[18]
  Activity: Active
[19]
  GI50: 0.04 µM
  LC50 (concentration killing 50% of cells): 99 µM
  TGI: 71.3 µM
[20]
  IC50: 14 µM
[21]
  Activity: Active
[22]
  inhibition in vivo at 15 mg/kg: 29.4%
[23]
  Activity: Active
[24]
  inhibition in vivo at 15 mg/kg: 56.8%
[25]
  Activity: Dose-dependent effect
